Source: the RNAGym collection of RNA variant scans (doi:10.1126/science.aae0568)
Variants at the floor of the assay were thinned out.

B1: tRNA (parent)
chain: GUUCCGUUGGCGUAAUGGUAACGCGUCUCCCUCCUAAGGAGAAGACUGCGGGUUCGAGUCCCGUACGGAACG

Variants of: B1
Experiment: yeast fitness relative to wild type (ratio to wild type); higher = fitter; tRNA-Arg(CCU), competitive growth, 37 C, YPD
Method in brief: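 Genotype frequency changes were the basis for Darwinian fitness relative to wild type. The frequencies came from 100-nucleotide paired-end sequencing of gene amplicons from the start population and each end population of pooled yeast strains with tRNA-Arg(CCU) gene variants at the native locus. Competition ran in YPD at 37°C for 24 hours in six replicates, genotypes needed ≥ 100 starting reads, and estimates < 0.5 were set to 0.5.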

| Variant | yeast fitness |
| --- | --- |
| U28C A45U G48C | 0.638 |
| U28C C34U C55U C61A | 0.592 |
| C29G C31A A43C G67A | ≤ 0.5 |
| C29A U35A G56A G63A | 0.525 |
| C29G A37U | 0.566 |
| U28C A43C C46A G48C | ≤ 0.5 |
| C29G G56C | ≤ 0.5 |
| U28G A40U U59C | 0.576 |
| U28G A36G A65U | ≤ 0.5 |
| C29G C33G U35G G44A A57G C66U A69U | ≤ 0.5 |
| C29G A43G A45C | ≤ 0.5 |
| C29G C30U A36C G39A C46G | 0.52 |
| C29G A43U | 0.594 |
| C29G G50A A57U A70U | ≤ 0.5 |
| U28C A40U | 1.01 |
| C29A C33U G67A | ≤ 0.5 |
| C29A U35C A45C C49U | ≤ 0.5 |
| U28G C30G A40C A42U G67A | ≤ 0.5 |
| C29A U47C G50C A57C | 0.582 |
| C29G A37G G51A C55A | ≤ 0.5 |
| C29G C33U G50A A70C | ≤ 0.5 |

| Variant | yeast fitness |
| --- | --- |
| U28C G56C | 0.53 |
| U28C G67C | 0.845 |
| C29G C55A A69U | ≤ 0.5 |
| C29A G56C A57G G68U | ≤ 0.5 |
| C29G A40U G44A | ≤ 0.5 |
| C29G C49G G56A | ≤ 0.5 |
| U28G A45C | 0.655 |
| C29G G44A | 0.593 |
| C29G A37U C46U | ≤ 0.5 |
| C29G G39C U47A | 0.978 |
| C29G C49G C60G | ≤ 0.5 |
| C29A C30U C33G C46U | ≤ 0.5 |
| C29G C46U A57G C61U | ≤ 0.5 |
| C29A U35C A45U C60G G63C | 0.538 |
| C29A C34G A36G A40C U47A U64C | ≤ 0.5 |
| C29A A43C | 0.748 |
| U28C C49G U59C | ≤ 0.5 |
| C29G U32C A70C | 0.555 |
| C29G C55A | 0.577 |
| C29G C55G | 0.538 |
| C29A C30A G50A | ≤ 0.5 |

| Variant | yeast fitness |
| --- | --- |
| C29A C62U | 0.723 |
| C29A A40C | 0.741 |
| C29A A40U | 0.684 |
| U28G C46G C61U | ≤ 0.5 |
| U28C G48A C60A C62U | ≤ 0.5 |
| C29G G41A | 0.723 |
| U28G A45G G51C A70G | ≤ 0.5 |
| U28G A36G | 0.712 |
| C29A G41A A43C C49U | ≤ 0.5 |
| C29G C31U A37U C62U A70G | ≤ 0.5 |
| C29A C55U A69U | ≤ 0.5 |
| C29A A37U A65U | ≤ 0.5 |
| C29A C66U | 0.627 |
| C29G U32C C61G C66G | ≤ 0.5 |
| C29G A40U G67C | 0.517 |
| C29G C34G C60G | 0.562 |
| C29A A37G C49A U64C G68A | ≤ 0.5 |
| C29G C30U C46U G48A G56A C61U C62G | ≤ 0.5 |
| C29A C60A | 0.616 |
| C29A G67C | 0.646 |
| C29A G67A | 0.605 |

| Variant | yeast fitness |
| --- | --- |
| C29G C34G | 0.563 |
| U28C C29G | 0.566 |
| U28C C29A | 0.703 |
| C29G C30U | 0.632 |
| C29G C31G C46G C55U A65U | 0.627 |
| C29A G48A C66U | ≤ 0.5 |
| U28G U32A A43C | ≤ 0.5 |
| C29G C62U G68A | 0.542 |
| C29A C46G A65G A70U | ≤ 0.5 |
| U28C U32C C62A | ≤ 0.5 |
| U28G A40C A42G A69C | 0.808 |
| C29G C30U G41C C66G G68A | ≤ 0.5 |
| U28C C29G C62U | ≤ 0.5 |
| C29A C55U G63C U64C | ≤ 0.5 |
| C29A A37U A43C | 0.733 |
| C29A G58C G67A | 0.589 |
| U28C A42G U47A | 0.535 |
| C29A C34G A42C C49G G68A | ≤ 0.5 |
| U28C G41C C60A C66U | ≤ 0.5 |
| C29A C31G C49A C55G | 0.549 |
| C29A G50C U64C | ≤ 0.5 |
